Test results as given in paper PMC6370590 (European journal of pharmaceutical sciences : official …, 2018).

Key:
[1] = biological target: T1, 14M_zTDP2^cat (humanized zebrafish TDP2 catalytic domain) (Danio rerio, UniProt Q5XJA0, A139S/C239T/C322L/D120S/K240R/K309Q/K314L/L136N/P317T/R321K/S320C/T315G/V316I/V319A/Y318A); experiment: 14M_zTDP2^cat fluorescence-based biochemical assay; details: for LE (ligand efficiency): LE = 1.4 x pIC50 / HAC; for LELP (ligand efficiency dependent lipophilicity): LELP = LE / cLogP as printed; for LLE (lipophilic ligand efficiency): LLE = pIC50 - cLogP; for TDP2 inhibition, SAR statement: compared with hit 11a
T1 sequence (Q5XJA0 120-369 D120S/L136N/A139S/C239T/K240R/K309Q/K314L/T315G/V316I/P317T/Y318A/V319A/S320C/R321K/C322L): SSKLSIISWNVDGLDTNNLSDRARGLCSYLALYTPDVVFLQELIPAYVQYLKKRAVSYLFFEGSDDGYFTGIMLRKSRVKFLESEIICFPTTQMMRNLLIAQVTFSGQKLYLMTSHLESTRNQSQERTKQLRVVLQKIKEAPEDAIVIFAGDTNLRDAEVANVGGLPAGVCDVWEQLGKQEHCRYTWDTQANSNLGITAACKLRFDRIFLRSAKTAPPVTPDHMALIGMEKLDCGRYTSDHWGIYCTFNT
Summary of the method: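 Humanized zebrafish TDP2 catalytic domain (residues 120–369), 6.25 pM final, pre-incubated 10 min with test compound in pH 7.4 Tris buffer (10 mM MgCl₂, 80 mM KCl, 0.05% Tween-20, 1 mM DTT). Reaction started with 1 μM (final) FAM-phosphotyrosyl-GATCT-BHQ-1 substrate at 25 °C. Fluorescence ([…]) read kinetically over 60 min. % inhibition normalised to DMSO and no-enzyme controls. IC₅₀ fitted from 10–12 concentrations.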

SUMO hTDP2^cat = biological target: T2, SUMO hTDP2^cat (Homo sapiens, UniProt O95551); experiment: SUMO hTDP2^cat fluorescence-based biochemical assay
T2 sequence (O95551 110-362): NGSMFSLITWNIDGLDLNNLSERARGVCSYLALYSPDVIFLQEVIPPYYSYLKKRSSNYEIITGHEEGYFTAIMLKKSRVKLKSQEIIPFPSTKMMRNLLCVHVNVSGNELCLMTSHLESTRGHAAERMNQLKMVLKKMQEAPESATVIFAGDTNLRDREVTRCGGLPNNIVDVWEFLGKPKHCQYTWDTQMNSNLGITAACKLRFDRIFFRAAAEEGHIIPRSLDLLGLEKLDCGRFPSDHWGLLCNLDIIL

COc1ccccc1-c1nn2c(-c3ccco3)nnc2s1 [Compound 19b, 3-(Furan-2-yl)-6-(2-methoxyphenyl)-[1,2,4]triazolo[3,4-b][1,3,4]thiadiazole]
TDP2 inhibition ([1]; concentrations up to 100 µM): did not exhibit significant TDP2 inhibition

Cc1ccc(-c2nn3c(-c4ccco4)nnc3s2)cc1C [Compound 19a, 6-(3,4-Dimethylphenyl)-3-(furan-2-yl)-[1,2,4]triazolo[3,4-b][1,3,4] thiadiazole]
LE (ligand efficiency) [1]: 0.30 | LELP (ligand efficiency dependent lipophilicity) [1]: 14 | LLE (lipophilic ligand efficiency) [1]: 0.29

CCOc1ccc2nc(NC(=N)N)nc(C)c2c1 [Compound 11b, 1-(6-Ethoxy-4-methylquinazolin-2-yl) guanidine]
TDP2 inhibition, SAR statement [1]: did not interfere significantly with the activity

COc1ccc2nc(Nc3nc(C)c(C)c(=O)[nH]3)nc(C)c2c1 [Compound 12a, 2-((6-Methoxy-4-methylquinazolin-2-yl)amino)-5,6-dimethylpyrimidin-4(3H)-one]
fold increase in potency over the original HTS hit 11a (SUMO hTDP2^cat; ratio of IC50 values): 6.4 fold

Cc1nc(NC(=N)N)nc2ccc(Cl)cc12.Cl [Compound 11c, 1-(6-Chloro-4-methylquinazolin-2-yl) guanidine hydrochloride]
inhibitory activity ([1]; up to 200 µM, vs. 11a): abrogated completely the inhibitory activity

COc1ccc2nc(NC(=N)N)nc(C)c2c1 [Compound 11a, 1-(6-Methoxy-4-methylquinazolin-2-yl) guanidine]
LE (ligand efficiency) [1]: 0.32 | LELP (ligand efficiency dependent lipophilicity) [1]: 4.9 | LLE (lipophilic ligand efficiency) [1]: 2.3 | IC50 (SUMO hTDP2^cat): 113 ± 10 µM

COc1ccc2nc(NC(=N)N)[nH]c(=O)c2c1 [Compound 15, 1-(6-Methoxy-4-oxo-3,4-dihydroquinazolin-2-yl)guanidine]
TDP2 inhibition, SAR statement [1]: no inhibition was observed
